Where two headings read alike, the source gives them in different places. Marks after values point to notes of the source that are not given here.
What was measured:
[1] = assay type: in vivo, human; details: for Metabolic ratio of AUC0–inf, metabolite/belinostat / Metabolic ratio of Cmax, metabolite/belinostat: Cycle 1 Day −7, geometric mean (geometric SD)
[2] = Phase 1 safety: adverse events; assay type: in vivo, human
[3] = system: solid tumours or lymphomas; assay: Tumour response by RECIST 1.1; assay type: in vivo, human
In short: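 CT scans were done at baseline and every 2 cycles, with response per RECIST 1.1. Dosing was IV over 30 min on days 1–5 of 21-day cycles, at doses set by liver-function cohort and dose level, after a single 400 mg/m2 dose on Cycle 1 Day −7. Cohorts were defined by bilirubin and AST relative to ULN.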

[4] = cited from earlier work
[5] = cited from earlier work; remark: listed apart in the source
[6] = patients with hepatocellular carcinoma; cited from earlier work
[7] = combination with 13‐cis‐retinoic acid; cited from earlier work
[8] = mild liver dysfunction (n = 25)
[9] = severe liver dysfunction (n = 15)
[10] = Dose level 1, mild (n = 9), at least possibly related
[11] = Dose level 1, moderate (n = 6), at least possibly related
[12] = Dose level 1, normal (n = 14), at least possibly related
[13] = Dose level 1, severe (n = 9), at least possibly related
[14] = Dose level 2, mild (n = 14), at least possibly related
[15] = Dose level 2, moderate (n = 6), at least possibly related
[16] = Dose level 2, severe (n = 5), at least possibly related

Question: What does the source list for `O=C(/C=C/c1cccc(S(=O)(=O)Nc2ccccc2)c1)NO[C@@H]1O[C@H](C(=O)O)[C@@H](O)[C@H](O)[C@H]1O` [Belinostat glucuronide, belinostat glucuronide]?
Answer: Metabolic ratio of AUC0–inf, metabolite/belinostat [1, 8]: 21.8 (1.63) ^d; Metabolic ratio of Cmax, metabolite/belinostat [1, 8]: 3.57(1.47) ^c; Metabolic ratio of AUC0–inf, metabolite/belinostat ([1]; normal liver function (n = 14)): 18.7 (1.63); Metabolic ratio of Cmax, metabolite/belinostat ([1]; normal liver function (n = 14)): 3.78 (1.47); Metabolic ratio of AUC0–inf, metabolite/belinostat [1, 9]: 17.7 (1.91); Metabolic ratio of Cmax, metabolite/belinostat [1, 9]: 2.85 (1.51)

Question: Which “Clearance as % of liver blood flow (extraction)” value ([1]; normal liver function, clearance 661 mL/min/m^2) does the source give for `O=C(/C=C/c1cccc(S(=O)(=O)Nc2ccccc2)c1)NO` [Belinostat, belinostat] here?
Answer: 76%

Question: And the “Increase in half‐life from normal to severe” value ([1]; normal vs severe liver dysfunction cohort, not statistically significant)?
Answer: 33%

Question: What about the “Patients with at least 1 grade ≥ 3 adverse event at least possibly related to study drug” value (“Patients … to study drug” for short) ([2]; All dose levels, all patients, n = 66) of the same compound?
Answer: 14 (21.2) number (%) of patients

Question: And the “Patients … to study drug” value ([2]; All dose levels, mild dysfunction, n = 23)?
Answer: 4 (17.4) number (%) of patients

Question: What about the “Patients … to study drug” value ([2]; All dose levels, moderate dysfunction, n = 12) of the same compound?
Answer: 3 (25) number (%) of patients

Question: And the “Patients … to study drug” value ([2]; All dose levels, normal liver function, n = 14)?
Answer: 5 (35.7) number (%) of patients

Question: What about the “Patients … to study drug” value ([2]; All dose levels, severe dysfunction, n = 17) of the same compound?
Answer: 2 (11.8) number (%) of patients

Question: What about the “Patients … to study drug” value ([2]; Dose level 1 (250 mg/m^2), severe dysfunction, n = 9) of the same compound?
Answer: 1 (11.1) number (%) of patients

Question: And the “Patients … to study drug” value ([2]; Dose level 1 (500 mg/m^2), moderate dysfunction, n = 6)?
Answer: 1 (16.7) number (%) of patients

Question: What about the “Patients … to study drug” value ([2]; Dose level 1 (750 mg/m^2), mild dysfunction, n = 9) of the same compound?
Answer: 1 (11.1) number (%) of patients

Question: And the “Patients … to study drug” value ([2]; Dose level 1 (1000 mg/m^2), normal liver function, n = 14)?
Answer: 5 (35.7) number (%) of patients

Question: And the “Patients … to study drug” value ([2]; Dose level 1, all patients, n = 38)?
Answer: 8 (21.1) number (%) of patients

Question: What about the “Anaemia, Grade 2” value [2, 10] of the same compound?
Answer: 1 number of patients

Question: And the “Fatigue, Grade 2” value [2, 10]?
Answer: 1 number of patients

Question: What about the “Fatigue, Grade 3” value [2, 10] of the same compound?
Answer: 1 number of patients

Question: What about the “Vomiting, Grade 2” value [2, 10] of the same compound?
Answer: 1 number of patients

Question: What about the “Anaemia, Grade 2” value [2, 11] of the same compound?
Answer: 3 number of patients

Question: And the “Fatigue, Grade 2” value [2, 11]?
Answer: 1 number of patients

Question: What about the “Lymphocyte count decreased, Grade 2” value [2, 11] of the same compound?
Answer: 1 number of patients

Question: And the “Lymphocyte count decreased, Grade 3” value [2, 11]?
Answer: 1 number of patients

Question: What about the “Anaemia, Grade 2” value [2, 12] of the same compound?
Answer: 1 number of patients

Question: What about the “Anaemia, Grade 3” value [2, 12] of the same compound?
Answer: 1 number of patients

Question: And the “Fatigue, Grade 2” value [2, 12]?
Answer: 2 number of patients

Question: And the “Fatigue, Grade 3” value [2, 12]?
Answer: 1 number of patients

Question: And the “Lymphocyte count decreased, Grade 2” value [2, 12]?
Answer: 1 number of patients

Question: What about the “Lymphocyte count decreased, Grade 3” value [2, 12] of the same compound?
Answer: 3 number of patients

Question: And the “Nausea, Grade 2” value [2, 12]?
Answer: 3 number of patients

Question: What about the “Vomiting, Grade 2” value [2, 12] of the same compound?
Answer: 1 number of patients

Question: And the “Fatigue, Grade 2” value [2, 13]?
Answer: 1 number of patients

Question: And the “Vomiting, Grade 2” value [2, 13]?
Answer: 1 number of patients

Question: And the “Lung infection, Grade 5” value ([2]; Dose level 1, severe (n = 9), possibly related)?
Answer: 1 number of patients

Question: What about the “Patients … to study drug” value ([2]; Dose level 2 (350 mg/m^2), severe dysfunction, n = 8) of the same compound?
Answer: 1 (12.5) number (%) of patients

Question: And the “Patients … to study drug” value ([2]; Dose level 2 (750 mg/m^2), moderate dysfunction, n = 6)?
Answer: 2 (33.3) number (%) of patients

Question: What about the “Patients … to study drug” value ([2]; Dose level 2 (1000 mg/m^2), mild dysfunction, n = 14) of the same compound?
Answer: 3 (21.4) number (%) of patients

Question: What about the “Patients … to study drug” value ([2]; Dose level 2, all patients, n = 28) of the same compound?
Answer: 6 (21.4) number (%) of patients

Question: What about the “Anaemia, Grade 2” value [2, 14] of the same compound?
Answer: 3 number of patients

Question: And the “Fatigue, Grade 2” value [2, 14]?
Answer: 2 number of patients

Question: And the “Fatigue, Grade 3” value [2, 14]?
Answer: 2 number of patients

Question: What about the “Lymphocyte count decreased, Grade 2” value [2, 14] of the same compound?
Answer: 4 number of patients

Question: And the “Nausea, Grade 2” value [2, 14]?
Answer: 3 number of patients

Question: And the “Vomiting, Grade 2” value [2, 14]?
Answer: 1 number of patients

Question: And the “Vomiting, Grade 3” value [2, 14]?
Answer: 1 number of patients

Question: What about the “Anaemia, Grade 2” value [2, 15] of the same compound?
Answer: 1 number of patients

Question: What about the “Bilirubin increased, Grade 2” value [2, 15] of the same compound?
Answer: 1 number of patients

Question: What about the “Bilirubin increased, Grade 3” value [2, 15] of the same compound?
Answer: 2 number of patients

Question: What about the “Fatigue, Grade 2” value [2, 15] of the same compound?
Answer: 1 number of patients

Question: And the “Fatigue, Grade 3” value [2, 15]?
Answer: 2 number of patients

Question: What about the “Anaemia, Grade 2” value [2, 16] of the same compound?
Answer: 1 number of patients

Question: What about the “Lymphocyte count decreased, Grade 2” value [2, 16] of the same compound?
Answer: 2 number of patients

Question: What about the “Grade 2 or greater anaemia attributed to the study drug” value ([2]; all treated patients) of the same compound?
Answer: 17.1%

Question: And the “Grade 2 or greater fatigue attributed to the study drug” value ([2]; all treated patients)?
Answer: 21.9%

Question: What about the “Grade 2 or greater lymphopenia attributed to the study drug” value ([2]; all treated patients) of the same compound?
Answer: 18.8%

Question: What about the “Patients with grade ≥ 3 toxicity” value ([2]; mild cohort (4/23)) of the same compound?
Answer: 17.4%

Question: What about the DLTs ([2]; mild cohort, DL 2 (1000 mg/m^2), 6 evaluable patients) of the same compound?
Answer: no DLTs

Question: And the “Patients with grade ≥ 3 toxicity” value ([2]; moderate cohort (3/12))?
Answer: 25%

Question: And the DLTs ([2]; moderate cohort, DL 2 (750 mg/m^2), 3 evaluable patients)?
Answer: no DLTs

Question: What about the “Patients with a grade ≥ 3 AE” value ([2]; normal cohort (5/14)) of the same compound?
Answer: 35.7%

Question: And the MTD ([2]; patients with mild dysfunction, same as recommended phase 2 dose)?
Answer: 1000 mg/m^2/day

Question: And the DLTs ([2]; severe cohort, DL 1 (250 mg/m^2), 6 evaluable patients, grade 5 lung infection)?
Answer: 1

Question: What about the “Complete or partial responses” value ([3]; any of the 4 cohorts) of the same compound?
Answer: No complete or partial responses

Question: And the “Patients with stable disease” value ([3]; of 47 patients evaluable for response)?
Answer: 28%

Question: And the “Patients with stable disease” value ([3]; of 47 patients evaluable for response, after the first 2 cycles)?
Answer: 13 patients

Question: And the “Patients with stable disease” value ([3]; on DL 1)?
Answer: 11 patients

Question: What about the “Patients with stable disease” value ([3]; on DL 2) of the same compound?
Answer: 2 patients

Question: What about the “Time on study treatment, median” value ([3]; patients with stable disease) of the same compound?
Answer: 4 21‐day cycles

Question: What about the “Time on study treatment, range” value ([3]; patients with stable disease) of the same compound?
Answer: 2–12 cycles

Question: What about the “% of dose by glucuronidation (UGT1A1 and UGT2B7), clinical mass balance” value [4] of the same compound?
Answer: 41.4%

Question: What about the “% of dose by methylation, clinical mass balance” value [4] of the same compound?
Answer: 1.9%

Question: And the “Total administered belinostat excreted unchanged in the urine” value [4]?
Answer: up to 2%

Question: What about the “Patients who experienced DLT” value ([5]; at 1200 mg/m^2/day) of the same compound?
Answer: 3 of 5

Question: What about the “Recommended phase 2 dose” value ([5]; days 1–5 of a 21‐day cycle) of the same compound?
Answer: 1000 mg/m^2/day

Question: What about the “MTD (not reached at highest dose tested)” value [6] of the same compound?
Answer: ≥ 1400 mg/m^2/day

Question: And the “MTD (not reached)” value [7]?
Answer: ≥ 2000 mg/m^2/day

From article PMC6848909 (British Journal of Clinical Pharmacology, 2019)
